Like-named read-outs stand apart in the source and are kept apart here.
Key:
[1] = system: human hematopoietic progenitors: erythroid precursors; experiment: Methylcellulose-based in vitro colony forming assay, erythroid precursors; type: cell-based; details: read-out: IC50, growth inhibition of erythroid precursors
[2] = system: human hematopoietic progenitors: common myeloid precursors; experiment: Methylcellulose-based in vitro colony forming assay, common myeloid precursors; type: cell-based; details: read-out: IC50, growth inhibition of common myeloid precursors
BH3-only proteins = details: no reference printed with the sentence; cited from earlier work
CD3+ cells (T-cells) = experiment: Pharmacodynamic effect on circulating CD3+ cells; type: in vivo, human; details: after 14 days of drug exposure (day 14 of cycle 1), at least 200 mg
Method in brief: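 Patients with relapsed or refractory lymphoid malignancies took the test compound orally each day. Two schedules were used: days 1–14 of a 21-day cycle, or continuous dosing after a 150 mg lead-in lasting 7–14 days. Circulating CD3+ counts were compared with baseline. The P-value for the change from baseline came from a Sign-test because the data were skewed.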

circulating platelets = experiment: Pharmacodynamic effect on circulating platelets; type: in vivo, human; details: platelet nadir versus navitoclax AUC, n=35 patients
[3] = system: relapsed/refractory lymphoid malignancies; experiment: Tumor response and survival; type: in vivo, human
animal models = experiment: Projected effective exposure from animal models; type: in vivo; details: based on animal models
[4] = system: patients with relapsed or refractory lymphoid malignancies; details: in vivo
[5] = human, in vivo
hematological cell lines = details: in 11 of 23 hematological cell lines, ref [10]; cited from earlier work
[6] = system: murine xenograft model of acute lymphocytic leukemia; details: ref [11]; cited from earlier work
[7] = system: xenograft model of mantle cell lymphoma; details: ref [11]; cited from earlier work
[8] = system: BCL-XL and BCL-2 over expressing prolymphocytic murine cell lines; details: coimmunoprecipitation; ref [11], [27]; cited from earlier work
[9] = system: BCL-2 dependent human small cell lung cancer (SCLC) cell line; details: within 2 hours of treatment; ref [11], [27]; cited from earlier work
clinical = details: human, in vivo
[10] = system: patients with relapsed or refractory lymphoid malignancies; experiment: Phase 1 dose-escalation study: toxicity and DLT
[11] = Pharmacokinetic profile in patients
patients = details: cited from earlier work; for clinical activity: clinical testing, [24]; for clinical activity / on-target pharmacodynamic effects on platelets: ref [23]; for dose-limiting toxicities: gossypol ref [23], obatoclax ref [24]; for on-target pharmacodynamic effects on platelets: review of toxicities, [25]–[28]
[12] = Grade 1/2, Continuous (21/21) Schedule MTD 325 mg (N=5)
[13] = Grade 1/2, Intermittent (14/21) Schedule All Patients (N=38)
[14] = Grade 3/4, Continuous (21/21) Schedule All Patients (N=17)
[15] = Grade 3/4, Continuous (21/21) Schedule MTD 325 mg (N=5)
[16] = Grade 3/4, Intermittent (14/21) Schedule All Patients (N=38)
[17] = Grade 3/4, Intermittent (14/21) Schedule MTD 315 mg (N=9)

CN(C)CC[C@H](CSc1ccccc1)Nc1ccc(S(=O)(=O)NC(=O)c2ccc(N3CCN(Cc4ccccc4-c4ccc(Cl)cc4)CC3)cc2)cc1[N+](=O)[O-] [ABT-737]
IC50 [1]: 1000 nM | IC50 [2]: 900 nM | binding affinity relative to previously reported compounds (BH3-only proteins): two to three orders of magnitude greater

CC1(C)CCC(c2ccc(Cl)cc2)=C(CN2CCN(c3ccc(C(=O)NS(=O)(=O)c4ccc(N[C@H](CCN5CCOCC5)CSc5ccccc5)c(S(=O)(=O)C(F)(F)F)c4)cc3)CC2)C1 [Navitoclax]
median reduction of circulating CD3+ cells (CD3+ cells (T-cells)): 241 CD3+ cells/µl | severity of the platelet nadirs (circulating platelets): concentration dependent | median PFS ([3]; 16 patients with follicular lymphoma, IQR 42-92): 88 days | patients achieving a PR ([3]; CLL/SLL patients with measurable adenopathy): 8 of 16 | PR in NK/T-cell lymphoma ([3]; NK/T-cell lymphoma): single patient | median overall survival ([3]; all 20 patients with CLL/SLL): has not been reached | median PFS ([3]; all 20 patients with CLL/SLL, IQR 49-309): 246 days | reduction in leukemia cells ([3]; all seven patients with CLL): ≥ 50% | patients with measurable tumor reduction ([3]; follicular lymphoma): 6 of 16 | patients with some tumor reduction ([3]; patients with evaluable adenopathy, all dose levels): 21 of 46 | cycles until response, median (range) ([3]; responders across dose levels and tumor types): 3.5 (2–10) cycles | projected effective exposure (AUC) (animal models): 55000 to 88000 ng·h/mL | All Infections, patients n (%) ([4]; human): 14 (82%) | Herpes Zoster, patients n (%) ([4]; human): 1 (6%) | dose selected for phase II study ([4]; human): 325 mg | grade 1/2 fatigue, number of patients ([4]; human): 21 patients | grade 3/4 neutropenia, number of patients ([4]; human): 17 patients | grade 3/4 thrombocytopenia, number of patients ([4]; human): 29 patients | recommended phase 2 dose ([4]; human): 325 g/day | patients who developed respiratory infections and/or bronchitis [4]: Eight | patients who withdrew their consent for treatment [4]: 6 patients | dose levels at which projected effective exposure was achieved [5]: at least 315 mg/day | t½ ([5]; 315 mg): 15·1 ± 3·0 h | increase of oral bioavailability by food ([5]; po): approximately 20% | CL/F (apparent oral clearance) ([5]; po, 315 mg): 4·1 ± 2·1 L/h | EC50 (hematological cell lines): < 1000 nM | tumor response in xenograft [6]: durable and complete tumor regressions | effect on cure rate of rituximab plus chemotherapy [7]: significantly improved | BIM:BCL-2 family protein interactions [8]: dose-dependent decrease | cytochrome c [9]: increase | cytosolic BAX [9]: dose-dependent decrease | half-life (clinical): ~17 h | All Infections, patients n (%) [10, 12]: 5 (100%) | Herpes Zoster, patients n (%) [10, 12]: 1 (20%) | All Infections, patients n (%) [10, 13]: 25 (66%) | Herpes Zoster, patients n (%) [10, 13]: 0 | All Infections, patients n (%) ([10]; Grade 1/2, Intermittent (14/21) Schedule MTD 315 mg (N=9)): 8 (89%) | All Infections, patients n (%) [10, 14]: 0 | Herpes Zoster, patients n (%) [10, 14]: 0 | All Infections, patients n (%) [10, 15]: 0 | Herpes Zoster, patients n (%) [10, 15]: 0 | All Infections, patients n (%) [10, 16]: 6 (16%) | Herpes Zoster, patients n (%) [10, 16]: 1 (3%) | All Infections, patients n (%) [10, 17]: 1 (11%) | Herpes Zoster, patients n (%) [10, 17]: 0 | safe tolerated dose ([10]; intermittent (14/21) schedule, oral once daily): 315 mg | patients who required at least one dose reduction ([10]; overall dose levels): 11 patients | time to peak concentrations (Cmax) post-dose ([11]; 14/21-day schedule, overall): approximately 9 hours | detection in urine (renal elimination) ([11]; 24-hour urine collection after dosing on C1 D–3): could not be detected | dose dependence of exposure ([11]; between 10 mg and 440 mg): dose-proportional

Cc1cc2c(C(C)C)c(O)c(O)c(C=O)c2c(O)c1-c1c(C)cc2c(C(C)C)c(O)c(O)c(C=O)c2c1O [gossypol]
clinical activity (patients): little to no clinical activity | dose-limiting toxicities (patients): gastrointestinal side effects | on-target pharmacodynamic effects on platelets (patients): no on-target pharmacodynamic effects on platelets

COC1=CC(c2cc3ccccc3[nH]2)=N/C1=C\c1[nH]c(C)cc1C [obatoclax]
clinical activity (patients): little to no clinical activity | dose-limiting toxicities (patients): Infusion-related somnolence and neurologic symptoms | on-target pharmacodynamic effects on platelets (patients): no on-target pharmacodynamic effects on platelets

Reference: publication PMC3025495 (The lancet oncology, 2010)
